Paper PMC5450914 (Bioorganic & medicinal chemistry, 2017)

Columns and labels:
[1] = tested on: RPMI-8226 cells; experiment: Disruption of protein geranylgeranylation in myeloma cells; format: cell-based; details: 48 hours
Outline: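 RPMI-8226 myeloma cells exposed 48 h to varying test compound concentrations, with lovastatin 10 μM as comparator. Rap1a: RIPA whole-cell lysate, antibody recognising only unmodified protein, β-tubulin loading control. Rab6: Triton X-114 detergent (membrane) fraction, calnexin loading control, densitometry normalised to calnexin and to untreated cells. Equal BCA-quantified protein resolved by SDS-PAGE, transferred to PVDF, detected with HRP secondary and ECL.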

[2] = target: T1, Recombinant GGDPS (Homo sapiens, UniProt O95749); experiment: GGDPS enzyme assay; format: biochemical
T1 sequence (O95749 1-300): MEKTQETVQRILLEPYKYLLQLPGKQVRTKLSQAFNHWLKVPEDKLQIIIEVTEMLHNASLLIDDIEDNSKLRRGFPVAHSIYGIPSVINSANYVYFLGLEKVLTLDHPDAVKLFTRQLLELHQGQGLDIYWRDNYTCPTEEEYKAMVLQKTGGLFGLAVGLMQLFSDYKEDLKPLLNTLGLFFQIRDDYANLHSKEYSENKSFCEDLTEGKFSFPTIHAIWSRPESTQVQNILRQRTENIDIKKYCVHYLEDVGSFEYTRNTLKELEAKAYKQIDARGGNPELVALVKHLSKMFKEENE

potency relative to geranyl 1 (GGDPS inhibitory activity) ([2]; compared with previously reported compound 1) | fold less potent than homogeranyl 4 (GGDPS inhibitory activity) ([2]; compared with previously reported compound 4) | Structure (SMILES) | lowest concentration at which disruption of protein geranylgeranylation was seen [1]
– | – | CC(C)=CCC/C(C)=C\CCCn1cc(CC(P(=O)([O-])[O-])P(=O)([O-])[O-])nn1.[Na+].[Na+].[Na+].[Na+] [17c, Sodium (4Z)–(2–(1–(5,9–dimethyldeca–4,8–dienyl)–1H–1,2,3–triazol–4–yl)ethane–1,1–diyl)bis(phosphonate)] | 0.5 µM
six-fold more potent | 15 fold | CC(C)=CCC/C(C)=C/CCCn1cc(CC(P(=O)([O-])[O-])P(=O)([O-])[O-])nn1.[Na+].[Na+].[Na+].[Na+] [17b, Sodium (4E)–(2–(1–(5,9–dimethyldeca–4,8–dienyl)–1H–1,2,3–triazol–4–yl)ethane–1,1–diyl)bis(phosphonate)] | –
